Experimental data: PMC7425423 (Brain Communications, 2020)

Test system: T98G, U87MG and E98
Experiment: Viability after Gefitinib
Format: cell-based, human
Settings: 72 hours, 10 µM
Summary of the method: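 Cells were seeded at 3–5 × 10³/well in 96-well plates and allowed to attach. After 24 h the test compound was added, and viability was read at 72 h by CellTiter-Glo luminescence, normalized as % of control. U87MG and E98 were grown in DMEM and T98G in Eagle MEM, each with 10% heat-inactivated FBS, at 37°C and 5% CO2.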

## COc1cc2ncnc(Nc3ccc(F)c(Cl)c3)c2cc1OCCCN1CCOCC1 [Gefitinib]
  sensitivity of cell lines (viability): resistance
